Data reported in ChEMBL document CHEMBL4715918, “Syntheses and evaluation of acridone-naphthalimide derivatives for regulating oncogene PDGFR-β expression” (Bioorg Med Chem, 2021).

Experiments:
MCF7 [1] = assay: Induction apoptosis in human MCF7 cells incubated for 24 hrs by Annexin-FTTC/PI staining based flow cytometric analysis; format: functional, cell-based; details: dose 1.25-5 µM
MCF7 [2] = assay: Antitumour activity against human MCF7 cells xenografted in nude BALB/c mouse assessed as tumour volume at 5 mg/kg, ip administered for 34 days (reference value: 1530 mm3); format: functional; details: time 34 day
Quadruplex DNA [3] = assay: Binding affinity to 5'-FAM-GGGAGAAGGGGGGGCGGCGGGGCAGGGAGGGTGGAC-TAMRA-3' G4-quadruplex DNA (unknown origin) assessed as stabilization G4-quadruplex structure by measuring increase in I585/I518 ratio by FRET assay; format: nucleic-acid assay; details: dose 2-10 equiv
Procedure, shortened: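 FRET probe dual-labelled FAM/TAMRA, annealed, 10 µM in 10 mM Tris-HCl pH 7.4 with 10 mM KCl; compound added in equal volume. Emission 500–700 nm recorded, corrected for compound signal in the same buffer; I585/I518 ratio compared.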

MCF7 [4] = assay: Induction apoptosis in human MCF7 cells assessed as early apoptotic cells at 1.25 uM incubated for 24 hrs by Annexin-FTTC/PI staining based flow cytometric analysis (reference value: 0.28%); format: functional
MCF7 [5] = assay: Induction of cell cycle arrest in human MCF7 cells assessed as accumulation at G2/M phase at 0.625 to 10 uM after 48 hrs by propidium iodide staining based flow cytometric analysis (reference value: 15.8%); format: functional; details: dose 0.625-10 µM
Procedure, shortened: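 MCF-7 cells, 2 × 10^5/well, were pre-grown 12 h, then treated with 10, 5, 2.5, 1.25, 0.625 μM compound or DMSO. Cells were fixed in 75% ethanol at −20 °C overnight. Staining was 50 μg/mL PI with RNase A, 30 min at room temperature in the dark. Flow cytometry collected 10,000 events; phase distribution was determined.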

[6] = Binding affinity to 5'-FAM-GCGTCCACCCTCCCTGCCCCGCCGCCCCCCCTTCTCCCAGC-TAMRA-3' i-motif DNA (unknown origin) at pH 5.5 assessed as unfolding i-motif structure
[7] = Toxicity in nude BALB/c mouse xenografted with human MCF7 cells assessed as reduction in body weight at 2.5 to 10 mg/kg, ip administered for 34 days; format: organism-based; details: in vivo, 816 h, dose 2.5-10 mg/kg, time 34 day
Procedure, shortened: (§1)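 Nude BALB/c females bearing subcutaneous MCF-7 xenografts were dosed ip once daily for 34 days at 2.5, 5.0 or 10 mg/kg, with saline vehicle (100 µL) as control. Body weight was recorded every 2 days. After euthanasia by cervical dislocation, heart, liver, spleen and kidney were removed and weighed.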

MCF7 [8] = assay: Induction apoptosis in human MCF7 cells assessed as early apoptotic cells at 2.5 uM incubated for 24 hrs by Annexin-FTTC/PI staining based flow cytometric analysis (reference value: 0.28%); format: functional
MCF7 [9] = assay: Cytotoxicity against human MCF7 cells assessed as reduction in cell viability after 48 hrs by MTT assay; format: functional, cell-based; details: MCF7, 48 h
Procedure, shortened: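 MTT assay: cells seeded at 5.0 × 10³/well, grown 12 h, then exposed to graded compound concentrations for 48 h at 37 °C/5% CO2. 2.5 mg/mL MTT was added for 4 h, formazan dissolved in DMSO, and absorbance read at 570 nm. Each dose in triplicate; IC50 from percent survival versus negative control.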

[10] = Binding affinity to 5'-FAM-GCGTCCACCCTCCCTGCCCCGCCGCCCCCCCTTCTCCCAGC-TAMRA-3' i-motif DNA (unknown origin) assessed as unfolding i-motif structure by measuring reduction in I585/I518 ratio by FRET assay; details: dose 2-10 equiv
Procedure, shortened: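 FRET probe: i-motif oligonucleotide dual-labelled with FAM donor and TAMRA acceptor, 10 µM in 30 mM BPES buffer with 1 mM EDTA, KCl, thermally annealed. Compound was added in equal volume at increasing concentrations. Emission was scanned 500–700 nm and corrected for the compound's own signal. Read-out was the I585/I518 ratio, with the titration run at pH 6.2.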

[11] = Binding affinity to FAM-labeled 5'-biotin-d [GCGTCCACCCTCCCTGCCCCGCCGCCCCCCCITCTCCCAGC]-3' i-motif DNA (unknown origin) by microscale thermophoresis assay
Procedure, shortened: (§2)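 Microscale thermophoresis with DNA held constant at 1 µM. Compound serially diluted 3:4 from 10 µM over 12 points. Samples run in standard glass capillaries with LED and laser power both at 20%. KD derived by fitting.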

MCF7 [12] = assay: Induction apoptosis in human MCF7 cells assessed as viable cells at 2.5 uM incubated for 24 hrs by Annexin-FTTC/PI staining based flow cytometric analysis (reference value: 99.7%); format: functional; details: read-out: Activity
[13] = Toxicity in nude BALB/c mouse xenografted with human MCF7 cells assessed as heart weight at 2.5 to 10 mg/kg, ip administered for 34 days; format: organism-based; details: in vivo, 816 h, dose 2.5-10 mg/kg, time 34 day; procedure, shortened: as §1
MCF7 [14] = assay: Antitumour activity against human MCF7 cells xenografted in nude BALB/c mouse assessed as tumour growth inhibition at 5 mg/kg, ip administered for 34 days relative to control; format: functional; details: 816 h, time 34 day, read-out: TGI
MCF7 [15] = assay: Antitumour activity against human MCF7 cells xenografted in nude BALB/c mouse assessed as tumour volume at 10 mg/kg, ip administered for 34 days (reference value: 1530 mm3); format: functional; details: time 34 day
Quadruplex DNA [16] = assay: Binding affinity to FAM-labeled 5'-biotin-d [GCTGGGAGAAGGGGGGGCGGCGGGGCAGGGAGGGTGGACGC]-3' G4-quadruplex DNA (unknown origin) by microscale thermophoresis assay; format: nucleic-acid assay; procedure, shortened: as §2
MCF7 [17] = assay: Induction apoptosis in human MCF7 cells assessed as late apoptotic cells at 1.25 uM incubated for 24 hrs by Annexin-FTTC/PI staining based flow cytometric analysis (reference value: 0%); format: functional
Quadruplex DNA [18] = assay: Binding affinity to 5'-biotin-d [GCTGGGAGAAGGGGGGGCGGCGGGGCAGGGAGGGTGGACGC]-3' G4-quadruplex DNA (unknown origin) assessed as decrease in positive peak by CD spectroscopy; format: nucleic-acid assay; details: dose 2-10 equiv
Procedure, shortened: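 CD spectra: oligomers at 2 μM final, in BPES pH 5.5 (i-motif) or Tris-HCl pH 7.4 (G-quadruplex). Samples were annealed (95 °C 5 min, slow cool, 4 °C overnight), then titrated with increasing compound. Spectra were recorded at 25 °C over 230–330 nm in a 1 mm cuvette, buffer-subtracted, averaged and smoothed.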

MCF7 [19] = assay: Induction apoptosis in human MCF7 cells assessed as necrotic cells at 5 uM incubated for 24 hrs by Annexin-FTTC/PI staining based flow cytometric analysis (reference value: 0.11%); format: functional
MCF7 [20] = assay: Binding affinity to wild type PDGFRbeta promoter (unknown origin) in human MCF7 cells assessed as down regulation of PDGFRbeta expression at 1.25 to 20 uM after 12 hrs; details: dose 1.25-20 µM
MCF7 [21] = assay: Induction apoptosis in human MCF7 cells assessed as viable cells at 1.25 uM incubated for 24 hrs by Annexin-FTTC/PI staining based flow cytometric analysis (reference value: 99.7%); format: functional; details: read-out: Activity
MCF7 [22] = assay: Binding affinity to wild type PDGFRbeta promoter (unknown origin) in human MCF7 cells assessed as down regulation of PDGFRbeta mRNA expression at 1.25 to 20 uM after 12 hrs by RT-PCR analysis; format: cell-based; details: dose 1.25-20 µM

Activity (Quadruplex DNA [3]): Dose-dependent effect
Activity [6]: Dose-dependent effect
Activity [10]: Dose-dependent effect
Kd [11]: 4.52 µM
Kd (Quadruplex DNA [16]): 6.11 µM
Activity (Quadruplex DNA [18]): Dose-dependent effect
SMILES: Cc1ccc2c(c1)c(=O)c1cc(C(=O)NCCCN(C)CCCN3C(=O)c4cccc5c(N6CCN(C)CC6)ccc(c45)C3=O)ccc1n2-c1ccc(C(=O)NCCCN(C)CCCN2C(=O)c3cccc4c(N5CCN(C)CC5)ccc(c34)C2=O)cc1
Activity (MCF7 [1]): Dose-dependent effect
Activity (MCF7 [2]): 780 mm3
Activity (MCF7 [4]): 7.38%
Activity (MCF7 [5]): 31.5%
Activity [7]: Non-Toxic
Activity (MCF7 [8]): 26.1%
IC50 (MCF7 [9]): 4.69 µM
viability at 2.5 µM (MCF7 [12]): 71.4%
Activity [13]: Non-Toxic
inhibition in vivo at 5 mg/kg (MCF7 [14]): 47.6%
Activity (MCF7 [15]): 640.2 mm3
Activity (MCF7 [17]): 0.8%
Activity (MCF7 [19]): 2.42%
Activity (MCF7 [20]): Dose-dependent effect
viability at 1.25 µM (MCF7 [21]): 91.4%
Activity (MCF7 [22]): Dose-dependent effect
